How the values were obtained:
Histamine H3 receptor [1] = biological target: T1, Histamine H3 receptor (Homo sapiens, UniProt Q9Y5N1); experiment: Displacement of 3 nM [3H]Nalpha-methylhistamine from human H3R expressed in Sf9 cell membranes co-expressing Gia2 and beta1gamma2 by competition binding assay
Outline: (§1)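 Competition binding on Sf9 membranes in 100 μL with 0.2% BSA. Membrane protein: 5−25 μg (H4R), 24−35 μg (H3R), 15 μg (H2R), 23 μg (H1R). Normalized total binding was plotted against log competitor. Two to four independent experiments, each in triplicate.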

[2] = Chemical stability in PBS buffer at pH 7.4 at 200 uM at 23 degC measured over 24 hrs by RP-HPLC analysis; type: physicochemical; details: pH 7.4, 24 h
Outline: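 Compounds diluted to 200 μM in PBS pH 7.4 from a 10 mM DMSO stock, incubated at 23 °C for 24 h, and analysed by RP-HPLC with detection at 220 nm.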

Histamine H4 receptor [3] = biological target: T2, Histamine H4 receptor (Homo sapiens, UniProt Q9H3N8); experiment: Agonist activity at human H4R by [35S]-GTPgammaS-binding assay; type: functional
T2 sequence (Q9H3N8 whole entry): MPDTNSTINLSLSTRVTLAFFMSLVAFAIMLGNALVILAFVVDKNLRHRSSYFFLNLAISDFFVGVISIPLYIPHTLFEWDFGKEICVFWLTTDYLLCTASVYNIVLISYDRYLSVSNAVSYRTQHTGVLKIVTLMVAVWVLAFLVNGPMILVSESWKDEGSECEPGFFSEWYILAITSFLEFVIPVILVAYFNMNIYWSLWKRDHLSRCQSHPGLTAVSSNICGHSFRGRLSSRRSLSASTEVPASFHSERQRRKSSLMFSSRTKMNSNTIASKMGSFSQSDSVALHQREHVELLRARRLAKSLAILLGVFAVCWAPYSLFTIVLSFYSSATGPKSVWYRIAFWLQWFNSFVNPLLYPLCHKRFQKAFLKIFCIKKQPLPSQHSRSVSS

Histamine H4 receptor [4] = biological target: T3, Histamine H4 receptor (Mus musculus, UniProt Q91ZY2); experiment: Agonist activity at mouse H4R by [35S]-GTPgammaS-binding assay; type: functional
T3 sequence (Q91ZY2 whole entry): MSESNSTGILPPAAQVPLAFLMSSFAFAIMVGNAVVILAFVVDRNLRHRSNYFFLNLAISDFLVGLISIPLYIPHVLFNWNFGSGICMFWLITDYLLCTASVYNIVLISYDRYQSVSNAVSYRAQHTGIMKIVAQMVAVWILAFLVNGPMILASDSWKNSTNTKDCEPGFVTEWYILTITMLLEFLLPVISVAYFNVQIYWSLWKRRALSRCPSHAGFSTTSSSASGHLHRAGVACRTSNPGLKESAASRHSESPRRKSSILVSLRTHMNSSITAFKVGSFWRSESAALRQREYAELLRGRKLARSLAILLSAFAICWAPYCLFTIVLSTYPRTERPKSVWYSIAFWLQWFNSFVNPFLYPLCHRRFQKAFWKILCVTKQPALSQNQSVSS

Histamine H1 receptor = Histamine H1 receptor (Homo sapiens, UniProt P35367); experiment: Displacement of 5 nM [3H-pyrilamine from human H1R expressed in Sf9 cell membranes co-expressing RGS4 by competition binding assay; outline: as §1
Chain of Histamine H1 receptor (P35367 whole entry, looked up): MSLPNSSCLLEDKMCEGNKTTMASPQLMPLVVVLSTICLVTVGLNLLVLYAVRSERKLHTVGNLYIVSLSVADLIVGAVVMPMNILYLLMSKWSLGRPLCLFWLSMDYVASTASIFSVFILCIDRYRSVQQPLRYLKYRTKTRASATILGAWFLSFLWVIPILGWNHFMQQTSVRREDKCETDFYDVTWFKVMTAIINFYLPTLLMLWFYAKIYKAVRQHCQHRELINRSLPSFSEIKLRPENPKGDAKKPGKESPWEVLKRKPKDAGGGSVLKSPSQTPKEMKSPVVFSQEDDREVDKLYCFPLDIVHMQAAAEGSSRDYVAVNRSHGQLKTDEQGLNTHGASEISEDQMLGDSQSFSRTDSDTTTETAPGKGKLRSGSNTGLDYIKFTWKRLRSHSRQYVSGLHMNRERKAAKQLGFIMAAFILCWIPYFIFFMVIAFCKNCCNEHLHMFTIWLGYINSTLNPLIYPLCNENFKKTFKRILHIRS

Histamine H3 receptor [5] = biological target: T1, Histamine H3 receptor; experiment: Displacement of 2 nM [3H]UR-PI294 from human H3R expressed in Sf9 cell membranes co-expressing Gia2 and beta1gamma2 by competition binding assay
Outline: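 Competition binding on Sf9 membranes in 100 μL with 0.2% BSA. Membrane protein: 5−25 μg (H4R), 24−35 μg (H3R), 15 μg (H2R), 23 μg (H1R). […] Normalized total binding was plotted against log competitor. Two to four independent experiments, each in triplicate.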

[6] = biological target: Histamine H4 receptor (Rattus norvegicus) (UniProt Q91ZY1)
Chain of Histamine H4 receptor (Rattus norvegicus) (Q91ZY1 whole entry): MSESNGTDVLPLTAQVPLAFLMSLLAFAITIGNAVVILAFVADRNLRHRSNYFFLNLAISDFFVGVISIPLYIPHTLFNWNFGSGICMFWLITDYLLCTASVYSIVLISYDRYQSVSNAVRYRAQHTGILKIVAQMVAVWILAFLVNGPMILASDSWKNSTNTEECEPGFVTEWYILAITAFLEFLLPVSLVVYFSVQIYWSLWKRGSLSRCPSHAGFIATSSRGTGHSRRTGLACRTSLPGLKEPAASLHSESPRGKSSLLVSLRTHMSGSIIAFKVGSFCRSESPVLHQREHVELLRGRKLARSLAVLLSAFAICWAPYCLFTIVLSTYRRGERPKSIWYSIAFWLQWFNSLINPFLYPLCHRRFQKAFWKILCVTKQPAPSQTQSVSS

[7] = Chemical stability in EtOH/H2O (70:30) at -20 degC measured over 11 months; type: physicochemical; details: 8035.5 h
Outline: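 Radioligand stored in EtOH/H2O 70:30 at −20 °C. Radiochemical purity was checked by HPLC with UV and radiometric detection after spiking with the unlabeled compound, 4 days after synthesis and again after 11 months.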

[8] = biological target: T4, Histamine H4 receptor (Mus musculus) (UniProt Q91ZY2)
T4 sequence (whole entry): T3 sequence (Q91ZY2 whole entry)

Histamine H4 receptor [9] = biological target: T2, Histamine H4 receptor
Homo sapiens [10] = species on record: Homo sapiens; experiment: (§2) Selectivity index, ratio of Ki for [3H]UR-DE257 from human H2R expressed in Sf9 cell membranes co-expressing GsalphaS by competition binding assay to Ki for displacement of 40 nM [3H]-histamine from human H4R expressed in Sf9 cell membranes co-expressing Gia2 and beta1gamma2 by competition binding assay
Homo sapiens [11] = species on record: Homo sapiens; experiment: as §2, with “displacement of 2 nM [3H]UR-PI294” for “[3H]UR-DE257”, “H3R” for “H2R”, “Gia2 and beta1gamma2” for “GsalphaS”
Histamine H2 receptor = Histamine H2 receptor (Homo sapiens, UniProt P25021); experiment: Displacement of 20 nM [3H]UR-DE257 from human H2R expressed in Sf9 cell membranes co-expressing GsalphaS by competition binding assay; outline: as §1
Chain of Histamine H2 receptor (P25021 whole entry): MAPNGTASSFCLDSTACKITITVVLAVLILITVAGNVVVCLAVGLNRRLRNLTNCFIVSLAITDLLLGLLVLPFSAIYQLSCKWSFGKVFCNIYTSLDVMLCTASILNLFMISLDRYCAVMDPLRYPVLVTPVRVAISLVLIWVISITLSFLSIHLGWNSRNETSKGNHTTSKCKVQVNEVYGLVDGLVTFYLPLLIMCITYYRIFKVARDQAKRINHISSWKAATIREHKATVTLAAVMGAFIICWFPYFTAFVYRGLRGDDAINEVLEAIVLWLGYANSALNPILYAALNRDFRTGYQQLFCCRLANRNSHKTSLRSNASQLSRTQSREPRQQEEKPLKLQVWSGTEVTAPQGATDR

Histamine H4 receptor [12] = biological target: T2, Histamine H4 receptor; experiment: Displacement of 40 nM [3H]-histamine from human H4R expressed in Sf9 cell membranes co-expressing Gia2 and beta1gamma2 by competition binding assay; outline: as §1
Histamine H4 receptor [13] = biological target: T2, Histamine H4 receptor; experiment: Binding affinity to human H4R

T1 sequence (Q9Y5N1 whole entry): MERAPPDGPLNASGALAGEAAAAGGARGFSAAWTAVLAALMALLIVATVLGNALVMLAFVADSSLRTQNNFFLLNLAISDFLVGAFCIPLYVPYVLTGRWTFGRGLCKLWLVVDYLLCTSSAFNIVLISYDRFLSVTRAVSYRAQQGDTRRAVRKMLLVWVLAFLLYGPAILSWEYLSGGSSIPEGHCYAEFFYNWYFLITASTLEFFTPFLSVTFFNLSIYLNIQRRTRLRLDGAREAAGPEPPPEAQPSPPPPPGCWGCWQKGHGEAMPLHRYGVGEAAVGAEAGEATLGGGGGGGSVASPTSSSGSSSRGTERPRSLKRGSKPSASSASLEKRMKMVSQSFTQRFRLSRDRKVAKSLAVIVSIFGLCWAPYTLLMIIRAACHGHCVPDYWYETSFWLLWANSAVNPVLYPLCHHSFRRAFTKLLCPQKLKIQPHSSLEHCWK

Compound	Ki (Histamine H3 receptor [1]) [nM]	Ki (Histamine H1 receptor) [nM]	Ki (Histamine H3 receptor [5]) [nM]	further results
CC(C)(C)CNc1nccc(N2CCc3nc[nH]c3C2)n1.O=C(O)C(F)(F)F.O=C(O)C(F)(F)F	3.31			Stability [2]: Stable
NC(=NCc1ccc(Cl)cc1)SCCCc1cnc[nH]1 [CLOBENPROPIT]				EC50 (Histamine H4 receptor [3]): 22.4 nM; EC50 (Histamine H4 receptor [4]): 851 nM
CC(C)(C)CNc1nccc(N2CCN(CCN)CC2)n1	> 10000			
CN1CCN(c2ccnc(NCC(C)(C)C)n2)CC1	5500			
CC(C)(C)CNc1nccc(NCCN)n1	692	> 1000		
CC(C)(C)CNc1nccc(NCCCc2c[nH]cn2)n1			9.33	
CC(C)(C)CNc1nccc(N2CCCNCC2)n1			537	
CN(C)[C@@H]1CCN(c2ccnc(NCC(C)(C)C)n2)C1.O=C(O)C(F)(F)F.O=C(O)C(F)(F)F		> 10000		Stability [2]: Stable
N=C(NCc1ccc(Cl)cc1)SCCCc1c[nH]cn1				pKb [6]: 6.28
CN[C@@H]1CCN(c2ccnc(NCC(C)(C)C)n2)C1	27.5		27.5	
CC(C)(C)CNc1nccc(NC2CCNC2)n1 (stereo not given)	204	> 10000	204	
CN1CCCN(c2ccnc(NCC(C)(C)C)n2)CC1.O=C(O)C(F)(F)F.O=C(O)C(F)(F)F	2400	> 10000		Stability [2]: Stable
O=C(O)C(F)(F)F.O=C(O)C(F)(F)F.[3H]C([3H])([3H])N(C)[C@@H]1CCN(c2ccnc(NCC(C)(C)C)n2)C1				Stability [7]: Stable
CC(C)(C)CNc1nccc(N2CCN(C(=N)N)CC2)n1	6030	> 1000		
CCC(=O)N[C@@H]1CCN(c2ccnc(NCC(C)(C)C)n2)C1	3020		3020	
Cc1[nH]cnc1CSCCNc1ccnc(NCC(C)(C)C)n1	> 10000	> 1000		
S=C(NC1CCCCC1)N1CCC(c2cnc[nH]2)CC1				pKb [8]: 7.12; pKb [6]: 6.44; pKb (Histamine H4 receptor [9]): 6.83
CC(C)(C)CNc1nccc(N2CCCN(C(=N)N)CC2)n1	> 10000			
CC(C)(C)CNc1nccc(NCCCN)n1	5620	> 10000	5620	
CC(C)(C)CNc1nccc(N2CCNCC2)n1	> 10000			
CC(C)(C)CNc1nccc(NC2CCNCC2)n1	3470	> 10000	3470	Ratio Ki (Homo sapiens [10]): > 4.7; Ratio Ki (Homo sapiens [11]): 1.6; Ki (Histamine H2 receptor): > 10000 nM; Ki (Histamine H4 receptor [12]): 1910 nM
CC(C)(C)CNc1nccc(NCCc2c[nH]cn2)n1			9.55	Ki (Histamine H4 receptor [12]): 204 nM
NC(=NCCc1ccc(I)cc1)SCCCc1cnc[nH]1 [IODOPHENPROPIT]				Ki (Histamine H4 receptor [13]): 12.6 nM
CC(C)(C)CNc1nccc(N2CC[C@@H](N)C2)n1	13.8			
CC(C)(C)CNc1nccc(N2CC[C@@H](NC(=N)N)C2)n1.O=C(O)C(F)(F)F.O=C(O)C(F)(F)F	1120	> 10000		Stability [2]: Stable

Reference: ChEMBL document CHEMBL4334488 (J Med Chem, 2019)
